In PMC6334763 (Archives of biochemistry and biophysics, 2018):
Where two headings read alike, the source gives them in different places.

What was measured:
Bm-iAANAT3 [1] = molecular target: T1, Bm-iAANAT3 (Bombyx mori, UniProt D7EZJ9); experiment: Activity-based substrate screening; type: biochemical; details: rate of CoA-SH release above enzyme-independent acyl-CoA hydrolysis
In short: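 Enzyme: Bm-iAANAT3 expressed from pET28a in E. coli BL-21(DE3), induced with 1.0 mM IPTG for 4 h at 37°C, and Ni-chelate purified. Acetyl-CoA or oleoyl-CoA at 500 μM was tested separately against pooled amines, each at 20 mM or 60 mM, in 300 mM Tris pH 8.0 with 150 μM DTNB. Initial rates came from CoA release at 412 nm (ε₄₁₂ = 13,600 M⁻¹ cm⁻¹), minus background thioester hydrolysis.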

Bm-iAANAT3 [2] = molecular target: T1, Bm-iAANAT3; experiment: Dead-end and product inhibition analysis; type: biochemical; details: for inhibition pattern vs. acetyl-CoA: acetyl-CoA varied, tryptamine fixed; for inhibition pattern vs. tryptamine: tryptamine varied, acetyl-CoA fixed
In short: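 Same Ni-purified Bm-iAANAT3. Initial velocities were measured at several fixed inhibitor levels: oleoyl-CoA at 0, 250 and 500 nM; tyrosol at 0, 150 and 300 μM. In one series, tryptamine was held at 100 μM while acetyl-CoA was varied at 10, 25, 50 and 100 μM. In the other, acetyl-CoA was held at 100 μM while tryptamine was varied at 50, 100, 150 and 300 μM.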

Bm-iAANAT3 [3] = molecular target: T1, Bm-iAANAT3; experiment: Steady-state kinetic characterization with Ellman's reagent; type: biochemical; details: for kcat: 300 mM Tris pH 8.0
Bm-iAANAT3 [4] = molecular target: T1, Bm-iAANAT3; details: cited from earlier work
[5] = molecular target: T2, E27A mutant of Bm-iAANAT3 (Bombyx mori, UniProt D7EZJ9, E27A); experiment: Steady-state kinetic constants of the E27A mutant; type: biochemical; details: E27A mutant compared with wild-type Bm-iAANAT3
T2 sequence (D7EZJ9 1-213 E27A): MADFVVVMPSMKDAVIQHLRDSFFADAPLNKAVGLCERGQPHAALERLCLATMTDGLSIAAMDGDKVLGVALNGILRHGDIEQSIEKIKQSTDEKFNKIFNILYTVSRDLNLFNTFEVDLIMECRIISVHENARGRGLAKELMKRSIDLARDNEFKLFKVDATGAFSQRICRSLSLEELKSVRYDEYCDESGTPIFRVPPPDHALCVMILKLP

[6] = substrate: NCCc1c[nH]c2ccccc12; experiment: Steady-state kinetic constants of the E27A mutant; type: biochemical, Bombyx mori; details: other: E27A mutant; named substrate varied; pH 8.0
[7] = substrate: CC(=O)SCCNC(=O)CCNC(=O)[C@H](O)C(C)(C)COP(=O)(O)OP(=O)(O)OC[C@H]1O[C@@H](n2cnc3c(N)ncnc32)[C@H](O)[C@@H]1OP(=O)(O)O; experiment: Steady-state kinetic constants of the E27A mutant; type: biochemical, Bombyx mori; details: other: E27A mutant; named substrate varied; pH 8.0
[8] = acyl-CoA substrate varied, 8.0 mM tryptamine, 22°C
[9] = amine substrate varied, 500 μM acetyl-CoA, 22°C
[10] = amine substrate varied, 500 μM acetyl-CoA, 22°C, 300 mM Tris pH 8.0, 150 μM DTNB
[11] = binding to free Bm-iAANAT3, ITC and/or NMR

## CCCCCCCC/C=C\CCCCCCCC(=O)SCCNC(=O)CCNC(=O)[C@H](O)C(C)(C)COP(=O)(O)OP(=O)(O)OC[C@H]1O[C@@H](n2cnc3c(N)ncnc32)[C@H](O)[C@@H]1OP(=O)(O)O [oleoyl-CoA]
Bm-iAANAT3 [1]
  substrate activity as acyl-CoA donor: no initial velocity increase
Bm-iAANAT3 [2]
  inhibition pattern vs. acetyl-CoA: competitive
  inhibition pattern vs. tryptamine: noncompetitive
Bm-iAANAT3 [2]; read-out: Ki,s, competitive vs. acetyl-CoA (varied), tryptamine fixed at 100 μM
  Ki: 0.22 ± 0.02 µM

## CCCCCCCC(=O)SCCNC(=O)CCNC(=O)[C@H](O)C(C)(C)COP(=O)(O)OP(=O)(O)OC[C@H]1O[C@@H](n2cnc3c(N)ncnc32)[C@H](O)[C@@H]1OP(=O)(O)O [octanoyl-CoA]
Bm-iAANAT3 [3]; [8]
  kcat: 0.36 ± 0.005 s⁻¹

## CCCCCCCCCC(=O)SCCNC(=O)CCNC(=O)[C@H](O)C(C)(C)COP(=O)(O)OP(=O)(O)OC[C@H]1O[C@@H](n2cnc3c(N)ncnc32)[C@H](O)[C@@H]1OP(=O)(O)O [decanoyl-CoA]
Bm-iAANAT3 [3]; [8]
  kcat: 0.05 ± 0.004 s⁻¹

## CC(C)(COP(=O)(O)OP(=O)(O)OC[C@H]1O[C@@H](n2cnc3c(N)ncnc32)[C@H](O)[C@@H]1OP(=O)(O)O)[C@@H](O)C(=O)NCCC(=O)NCCSC(=O)CC(=O)O [malonyl-CoA]
Bm-iAANAT3 [1]
  substrate activity as acyl-CoA donor: is a substrate
Bm-iAANAT3 [3]; [8]
  kcat: 13 ± 1.5 s⁻¹
Bm-iAANAT3 [3]; acyl-CoA substrates, 8.0 mM tryptamine
  fold lower (kcat/Km) than (kcat/Km) of decanoyl-CoA: ~ 6 fold

## NCCc1ccc(O)cc1 [Tyramine]
Bm-iAANAT3 [3]; [9]
  kcat: 27 ± 0.6 s⁻¹
Bm-iAANAT3 [3]; [10]
  Km: 0.063 ± 0.0067 mM

## OCCc1c[nH]c2ccccc12 [tryptophol]
Bm-iAANAT3 [4]; [11]
  Kd: 230 ± 12 µM
Bm-iAANAT3 [4]; in the presence of acetyl-CoA
  Kd: 50 ± 2 µM

## CCCC(=O)SCCNC(=O)CCNC(=O)[C@H](O)C(C)(C)COP(=O)(O)OP(=O)(O)OC[C@H]1O[C@@H](n2cnc3c(N)ncnc32)[C@H](O)[C@@H]1OP(=O)(O)O [Butyryl, buytryl-CoA]
Bm-iAANAT3 [3]; [8]
  kcat: 4.0 ± 0.04 s⁻¹

## OCCc1ccc(O)cc1 [tyrosol]
Bm-iAANAT3 [2]; Ki,i, uncompetitive vs. acetyl-CoA (varied), tryptamine fixed at 100 μM
  Ki: 230 ± 10 µM
Bm-iAANAT3 [2]; Ki,s, competitive vs. tryptamine (varied), acetyl-CoA fixed at 100 μM
  Ki: 90 ± 10 µM
Bm-iAANAT3 [2]
  inhibition pattern vs. acetyl-CoA: uncompetitive
  inhibition pattern vs. tryptamine: competitive

## NCCc1ccc(O)c(O)c1 [Dopamine]
Bm-iAANAT3 [3]; [9]
  kcat: 55 ± 1.1 s⁻¹
Bm-iAANAT3 [3]; [10]
  Km: 0.33 ± 0.023 mM

## CCCCCC(=O)SCCNC(=O)CCNC(=O)C(O)C(C)(C)COP(=O)(O)OP(=O)(O)OC[C@H]1O[C@@H](n2cnc3c(N)ncnc32)[C@H](O)[C@@H]1OP(=O)(O)O (stereo partly shown) [hexanoyl-CoA]
Bm-iAANAT3 [3]; [8]
  kcat: 1.3 ± 0.01 s⁻¹

## NC[C@H](O)c1ccc(O)c(O)c1 [Norepinephrine]
Bm-iAANAT3 [3]; [9]
  kcat: 5.3 ± 0.07 s⁻¹
Bm-iAANAT3 [3]; [10]
  Km: 0.14 ± 0.0086 mM

## NCCc1c[nH]c2ccccc12 [Tryptamine]
Bm-iAANAT3 [4]; [11]
  Kd: 220 ± 8 µM
[5]
  fold increase in Km, E27A mutant vs wild-type: 100 fold

## CC(C)(COP(=O)(O)OP(=O)(O)OC[C@H]1O[C@@H](n2cnc3c(N)ncnc32)[C@H](O)[C@@H]1OP(=O)(O)O)[C@@H](O)C(=O)NCCC(=O)NCCS [CoA-SH]
Bm-iAANAT3 [4]; [11]
  Kd: 30 ± 1 µM

## NCCc1c[nH]cn1 [Histamine]
Bm-iAANAT3 [3]; [9]
  kcat: 33 ± 0.68 s⁻¹
Bm-iAANAT3 [3]; [10]
  Km: 1.7 ± 0.098 mM
Bm-iAANAT3 [3]; amine substrate, as given in the text in mM, 500 μM acetyl-CoA
  Km: 1.7 ± 0.1 mM

## CC(=O)NCCc1c[nH]c2ccccc12 [N-acetyltryptamine]
Bm-iAANAT3 [4]; addition of CoA-SH
  effect of added CoA-SH on binding: not affected
Bm-iAANAT3 [4]; addition of acetyl-CoA
  effect of added acetyl-CoA on binding: eliminated
Bm-iAANAT3 [4]; [11]
  Kd: 12 ± 3 µM
Bm-iAANAT3 [2]
  inhibition pattern vs. acetyl-CoA: competitive
  inhibition pattern vs. tryptamine: noncompetitive

## CC(=O)SCCNC(=O)CCNC(=O)[C@H](O)C(C)(C)COP(=O)(O)OP(=O)(O)OC[C@H]1O[C@@H](n2cnc3c(N)ncnc32)[C@H](O)[C@@H]1OP(=O)(O)O [acetyl-CoA]
Bm-iAANAT3 [4]; [11]
  Kd: 0.7 µM
Bm-iAANAT3 [3]; [8]
  kcat: 64 ± 0.7 s⁻¹

B1: E27A mutant of Bm-iAANAT3 (Bombyx mori; E27A) (protein)
chain: T2 sequence (D7EZJ9 1-213 E27A)
[6]
  Km: 9400 ± 990 µM
  kcat: 8.0 ± 0.3 × 10 s^−1
[7]
  Km: 20 ± 2.2 µM
  kcat: 4.0 ± 0.09 × 10^−2 s^−1
